Assay results pooled from the literature.
Compare with care: the assays were run in different laboratories. pIC50: −log10 of the molar value.
Observed: cell growth or viability

SMILES | cell line | assay | conditions | endpoint | result
COc1cc(NC(=O)C(=O)[C@H](CC(C)C)NC(=O)[C@H](CC(C)C)NC(=O)[C@H](CC(C)C)NC(=O)c2ccc(-c3ccc(C(C)=O)cc3)o2)cc(OC)c1 | RPMI-8226 | MTS | 72 h | pIC50 | 7.44
Cc1cc(N(CCO)CCO)ccc1C=O | ACHN |  |  | IC50 | > 10 µg/mL
CC(=O)c1cccc(NC(=O)C(=O)[C@H](CC(C)C)NC(=O)[C@H](Cc2ccccc2)NC(=O)[C@H](CC(C)C)NC(=O)OCc2ccccc2)c1 | RPMI-8226 | MTS | 72 h | pIC50 | 6.79
C[C@H]1O[C@@H](O[C@H]2[C@@H](O)C[C@H](O[C@H]3[C@@H](O)C[C@H](O[C@H]4CC[C@@]5(C)[C@H](CC[C@@H]6[C@@H]5C[C@@H](O)[C@]5(C)[C@@H](C7=CC(=O)OC7)CC[C@]65O)C4)O[C@@H]3C)O[C@@H]2C)C[C@H](O)[C@@H]1O | ReNcell VM | imaging | 24 h | pIC50 | ~5.69
O=C(O)CCCc1ccc(N(CCCl)CCCl)cc1 | IOSE-144 | CCK-8 | 48 h | pIC50 | 4.78
CC(C)C[C@H](NC(=O)OCc1ccccc1)C(=O)N[C@@H](CC(C)C)C(=O)N[C@@H](CC(C)C)C(=O)C(=O)Nc1cccc2cnccc12 | RPMI-8226 | MTS | 72 h | pIC50 | 6.88
C=C(C)[C@H]1Cc2c(ccc3c2O[C@@H]2COc4cc(OC)c(OC)cc4[C@@H]2C3=O)O1 | ReNcell VM |  | 24 h | pIC50 | 6.57
CC(C)C[C@H](NC(=O)OCc1ccccc1)C(=O)N[C@@H](Cc1c[nH]c2ccccc12)C(=O)N[C@@H](CC(C)C)C(=O)C(=O)Nc1cccc(S(C)(=O)=O)c1 | RPMI-8226 | MTS | 72 h | pIC50 | 7.48
COc1ccc2[nH]cc(CCNc3nccc(Nc4cccc5c4ccn5C)n3)c2c1 | RPMI-8226 | fluorescence | 72 h | pIC50 | 7.92
CCCCC/C=C\C/C=C\C/C=C\C/C=C\CCCC(=O)NCCO | ReNcell VM |  | 24 h | pIC50 | ~5.10
N[C@@H](Cc1ccc(N(CCCl)CCCl)cc1)C(=O)O | IOSE-144 | CCK-8 | 48 h | pIC50 | < 4.30
Cc1cccc(-n2ncc(Cl)c(Cl)c2=O)c1 | NCI-H2444 | resazurin | 96 h | pIC50 | 6.62
Cc1cc(N(CCO)CCO)ccc1C(=O)O | ACHN |  |  | IC50 | > 10 µg/mL
CCOP(=S)(OCC)Oc1nc(Cl)c(Cl)cc1Cl | ReNcell VM |  | 24 h | pIC50 | ~5.00
